Experiments:
[1] = target: Metabotropic glutamate receptor 5 (Homo sapiens) (UniProt P41594); test: Phosphoinositide hydrolysis by human Metabotropic glutamate receptor 5 (mGluR5) expressed in non neuronal cells; format: cell-based
Outline: (§1)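 Transfected nonneuronal cells seeded at 2.5 × 10^5 per well in glutamine-free medium for 24 h, then labeled with [3H]myo-inositol (4 µCi/mL) for 20 h. Washed in buffer with 10 mM HEPES, inositol and LiCl. Compound added and incubated 60 min at 37 °C. [3H]inositol monophosphate separated by anion exchange and counted by scintillation. Read-out: EC50 for PI hydrolysis.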

[2] = target: Metabotropic glutamate receptor 8 (Homo sapiens) (UniProt O00222); test: Inhibition of c-AMP by human Metabotropic glutamate receptor 8 (mGluR8) expressed in non-neuronal cells; format: cell-based
Metabotropic glutamate receptor 8 (Homo sapiens), sequence (O00222 whole entry): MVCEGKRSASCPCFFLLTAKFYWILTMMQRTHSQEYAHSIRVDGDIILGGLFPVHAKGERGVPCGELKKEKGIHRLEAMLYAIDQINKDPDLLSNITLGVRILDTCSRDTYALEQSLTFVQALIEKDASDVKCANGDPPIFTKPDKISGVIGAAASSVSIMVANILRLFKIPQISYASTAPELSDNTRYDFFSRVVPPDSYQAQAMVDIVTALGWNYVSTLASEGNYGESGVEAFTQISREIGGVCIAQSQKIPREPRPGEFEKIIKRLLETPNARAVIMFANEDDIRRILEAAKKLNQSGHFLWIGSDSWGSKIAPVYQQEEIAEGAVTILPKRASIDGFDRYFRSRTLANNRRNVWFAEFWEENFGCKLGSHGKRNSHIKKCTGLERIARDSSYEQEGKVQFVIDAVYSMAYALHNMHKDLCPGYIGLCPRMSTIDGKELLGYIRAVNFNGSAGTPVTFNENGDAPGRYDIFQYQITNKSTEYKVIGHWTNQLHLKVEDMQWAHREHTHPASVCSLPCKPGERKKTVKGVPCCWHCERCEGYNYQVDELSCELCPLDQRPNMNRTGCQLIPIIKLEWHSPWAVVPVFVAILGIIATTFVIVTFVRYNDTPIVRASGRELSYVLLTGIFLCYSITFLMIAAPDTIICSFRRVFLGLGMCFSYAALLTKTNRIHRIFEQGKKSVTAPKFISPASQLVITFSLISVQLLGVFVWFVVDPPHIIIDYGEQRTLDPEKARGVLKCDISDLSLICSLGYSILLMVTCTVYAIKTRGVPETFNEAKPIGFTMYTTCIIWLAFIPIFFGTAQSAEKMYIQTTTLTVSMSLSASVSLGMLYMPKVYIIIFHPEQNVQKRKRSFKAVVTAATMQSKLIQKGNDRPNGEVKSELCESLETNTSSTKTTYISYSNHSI
Outline: (§2)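 Clonal nonneuronal cell lines expressing each mGlu subtype, washed in PBS with 3 mM glucose and 500 μM IBMX, preincubated 30 min at 37 °C. Compound added with forskolin (15 μM final), 20 min at 37 °C. Stopped with 6 mM EDTA and boiling. cAMP measured by [3H]cAMP SPA, with protein per well by Bradford assay. Read-out: EC50 for inhibition of forskolin-stimulated cAMP.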

[3] = target: Metabotropic glutamate receptor 2 (Homo sapiens) (UniProt Q14416); test: Inhibition of c-AMP by human Metabotropic glutamate receptor 2 (mGluR2) expressed in non-neuronal cells; format: cell-based; outline: as §2
[4] = target: Metabotropic glutamate receptor 3 (Homo sapiens) (UniProt Q14832); test: (§3) Inhibition of c-AMP by human Metabotropic glutamate receptor 3 (mGluR3) expressed in non-neuronal cells; format: cell-based; outline: as §2
Metabotropic glutamate receptor 3 (Homo sapiens), sequence (Q14832 23-879 limits assumed): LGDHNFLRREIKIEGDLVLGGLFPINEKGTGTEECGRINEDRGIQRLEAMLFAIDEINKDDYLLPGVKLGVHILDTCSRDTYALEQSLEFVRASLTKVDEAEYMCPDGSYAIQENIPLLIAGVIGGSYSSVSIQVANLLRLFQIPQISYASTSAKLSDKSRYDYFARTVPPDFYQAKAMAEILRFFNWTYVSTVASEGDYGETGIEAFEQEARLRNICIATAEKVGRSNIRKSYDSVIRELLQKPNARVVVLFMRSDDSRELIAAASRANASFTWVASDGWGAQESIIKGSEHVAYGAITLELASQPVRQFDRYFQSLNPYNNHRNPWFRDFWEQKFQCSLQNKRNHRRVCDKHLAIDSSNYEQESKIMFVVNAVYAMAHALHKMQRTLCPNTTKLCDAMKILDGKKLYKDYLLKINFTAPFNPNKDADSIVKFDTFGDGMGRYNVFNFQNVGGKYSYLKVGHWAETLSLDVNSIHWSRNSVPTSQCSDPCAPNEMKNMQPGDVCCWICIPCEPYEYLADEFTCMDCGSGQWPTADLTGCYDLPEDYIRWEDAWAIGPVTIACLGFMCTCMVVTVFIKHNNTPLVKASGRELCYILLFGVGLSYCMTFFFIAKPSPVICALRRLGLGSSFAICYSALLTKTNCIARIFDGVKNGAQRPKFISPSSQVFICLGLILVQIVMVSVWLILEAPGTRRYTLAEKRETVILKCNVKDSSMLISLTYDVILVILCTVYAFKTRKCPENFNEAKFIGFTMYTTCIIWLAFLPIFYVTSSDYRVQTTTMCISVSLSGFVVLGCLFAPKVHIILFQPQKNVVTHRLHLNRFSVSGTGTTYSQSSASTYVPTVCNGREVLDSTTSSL

[5] = target: Metabotropic glutamate receptor 4 (Homo sapiens) (UniProt Q14833); test: (§4) Inhibition of c-AMP by human Metabotropic glutamate receptor 4 (mGluR4) expressed in non-neuronal cells; format: cell-based; outline: as §2
[6] = target: Metabotropic glutamate receptor 7 (Homo sapiens) (UniProt Q14831); test: (§5) Inhibition of c-AMP by human Metabotropic glutamate receptor 7 (mGluR7) expressed in non-neuronal cells; format: cell-based; outline: as §2
Metabotropic glutamate receptor 7 (Homo sapiens), sequence (Q14831 whole entry): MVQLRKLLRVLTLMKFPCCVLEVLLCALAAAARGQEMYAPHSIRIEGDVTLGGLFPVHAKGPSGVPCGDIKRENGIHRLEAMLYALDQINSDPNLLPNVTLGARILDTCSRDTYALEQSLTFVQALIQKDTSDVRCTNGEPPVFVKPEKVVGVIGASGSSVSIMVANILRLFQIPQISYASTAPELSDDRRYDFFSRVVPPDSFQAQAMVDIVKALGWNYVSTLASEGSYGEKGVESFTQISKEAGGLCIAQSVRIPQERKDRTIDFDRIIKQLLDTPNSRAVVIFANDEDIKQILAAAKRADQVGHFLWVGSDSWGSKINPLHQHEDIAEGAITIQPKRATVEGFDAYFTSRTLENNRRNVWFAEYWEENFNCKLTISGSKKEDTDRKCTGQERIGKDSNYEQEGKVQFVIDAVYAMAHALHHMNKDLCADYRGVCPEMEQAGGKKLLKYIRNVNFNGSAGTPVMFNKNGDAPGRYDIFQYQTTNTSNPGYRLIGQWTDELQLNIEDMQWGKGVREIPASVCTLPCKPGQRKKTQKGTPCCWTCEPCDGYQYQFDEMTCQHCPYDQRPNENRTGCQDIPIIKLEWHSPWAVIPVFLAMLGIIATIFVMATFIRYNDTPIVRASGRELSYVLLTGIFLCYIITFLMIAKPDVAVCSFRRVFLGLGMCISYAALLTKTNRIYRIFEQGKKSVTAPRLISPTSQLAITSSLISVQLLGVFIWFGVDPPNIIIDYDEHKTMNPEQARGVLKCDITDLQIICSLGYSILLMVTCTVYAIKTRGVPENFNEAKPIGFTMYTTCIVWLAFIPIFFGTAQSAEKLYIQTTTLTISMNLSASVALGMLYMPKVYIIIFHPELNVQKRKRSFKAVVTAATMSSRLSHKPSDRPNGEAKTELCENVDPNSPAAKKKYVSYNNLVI

[7] = target: Metabotropic glutamate receptor 6 (Homo sapiens) (UniProt O15303); test: (§6) Inhibition of c-AMP by human Metabotropic glutamate receptor 6 (mGluR6) expressed in non-neuronal cells; format: cell-based; outline: as §2
Metabotropic glutamate receptor 6 (Homo sapiens), sequence (O15303 whole entry): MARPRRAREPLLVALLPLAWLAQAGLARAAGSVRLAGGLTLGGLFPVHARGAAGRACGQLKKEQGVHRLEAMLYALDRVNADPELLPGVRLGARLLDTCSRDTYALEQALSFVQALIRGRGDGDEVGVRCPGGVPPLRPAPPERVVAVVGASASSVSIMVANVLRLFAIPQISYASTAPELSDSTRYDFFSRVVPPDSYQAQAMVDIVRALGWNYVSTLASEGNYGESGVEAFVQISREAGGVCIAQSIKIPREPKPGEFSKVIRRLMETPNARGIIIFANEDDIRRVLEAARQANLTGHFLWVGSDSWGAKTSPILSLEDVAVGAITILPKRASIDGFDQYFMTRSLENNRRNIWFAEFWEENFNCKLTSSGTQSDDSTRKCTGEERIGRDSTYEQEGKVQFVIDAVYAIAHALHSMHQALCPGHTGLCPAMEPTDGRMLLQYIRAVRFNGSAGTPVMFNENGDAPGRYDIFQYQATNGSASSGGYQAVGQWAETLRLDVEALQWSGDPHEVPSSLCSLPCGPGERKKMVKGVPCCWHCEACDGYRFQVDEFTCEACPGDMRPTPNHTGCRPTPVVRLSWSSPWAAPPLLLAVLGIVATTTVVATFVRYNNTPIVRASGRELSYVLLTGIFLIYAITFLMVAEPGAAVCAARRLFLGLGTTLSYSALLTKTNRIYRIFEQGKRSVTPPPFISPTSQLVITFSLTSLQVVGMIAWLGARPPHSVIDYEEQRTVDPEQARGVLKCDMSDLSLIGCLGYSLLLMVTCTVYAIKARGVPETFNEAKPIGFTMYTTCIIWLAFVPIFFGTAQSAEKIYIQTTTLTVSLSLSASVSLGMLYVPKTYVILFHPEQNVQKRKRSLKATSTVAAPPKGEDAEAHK

[8] = target: Metabotropic glutamate receptor 5 (Homo sapiens) (UniProt P41594); test: Phosphoinositide hydrolysis by Metabotropic glutamate receptor 5 (mGluR5) expressed in non neuronal cells; format: cell-based; outline: as §1
[9] = target: Metabotropic glutamate receptor 7 (Rattus norvegicus) (UniProt P35400); test: Inhibition of c-AMP by rat Metabotropic glutamate receptor 7 mGluR7) expressed in non-neuronal cells
Metabotropic glutamate receptor 7 (Rattus norvegicus), sequence (P35400 whole entry, looked up): as the sequence (Q14831 whole entry) above, with R5G, A27V, N454H, S488T, A520S, D578N counted along it

[10] = target: Metabotropic glutamate receptor 6 (Homo sapiens) (UniProt O15303); test: as §6; format: cell-based; remark: listed apart in the source
Outline: (§7)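 Clonal nonneuronal cell lines transfected with each mGlu receptor. Cells washed in Dulbecco's PBS with 3 mM glucose and 500 μM IBMX, preincubated 30 min at 37 °C, then washed. Compound added with forskolin (15 μM final) and incubated 20 min at 37 °C. Stopped with 6 mM EDTA plus boiling, cAMP measured by [3H]cAMP SPA and normalised to Bradford protein. EC50 for inhibition of forskolin-stimulated cAMP.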

[11] = target: Metabotropic glutamate receptor 7 (Homo sapiens) (UniProt Q14831); test: as §5; format: cell-based; outline: as §7; remark: listed apart in the source
[12] = target: Metabotropic glutamate receptor 4 (Homo sapiens) (UniProt Q14833); test: as §4; format: cell-based; outline: as §7; remark: listed apart in the source
[13] = target: Metabotropic glutamate receptor 3 (Homo sapiens) (UniProt Q14832); test: as §3; format: cell-based; outline: as §7; remark: listed apart in the source
Rattus norvegicus = test: Mean effective dose that significantly blocked fear-potentiated startle(oral administration); details: read-out: MED

Metabotropic glutamate receptor 5 (Homo sapiens), sequence (P41594 21-1212 limits assumed): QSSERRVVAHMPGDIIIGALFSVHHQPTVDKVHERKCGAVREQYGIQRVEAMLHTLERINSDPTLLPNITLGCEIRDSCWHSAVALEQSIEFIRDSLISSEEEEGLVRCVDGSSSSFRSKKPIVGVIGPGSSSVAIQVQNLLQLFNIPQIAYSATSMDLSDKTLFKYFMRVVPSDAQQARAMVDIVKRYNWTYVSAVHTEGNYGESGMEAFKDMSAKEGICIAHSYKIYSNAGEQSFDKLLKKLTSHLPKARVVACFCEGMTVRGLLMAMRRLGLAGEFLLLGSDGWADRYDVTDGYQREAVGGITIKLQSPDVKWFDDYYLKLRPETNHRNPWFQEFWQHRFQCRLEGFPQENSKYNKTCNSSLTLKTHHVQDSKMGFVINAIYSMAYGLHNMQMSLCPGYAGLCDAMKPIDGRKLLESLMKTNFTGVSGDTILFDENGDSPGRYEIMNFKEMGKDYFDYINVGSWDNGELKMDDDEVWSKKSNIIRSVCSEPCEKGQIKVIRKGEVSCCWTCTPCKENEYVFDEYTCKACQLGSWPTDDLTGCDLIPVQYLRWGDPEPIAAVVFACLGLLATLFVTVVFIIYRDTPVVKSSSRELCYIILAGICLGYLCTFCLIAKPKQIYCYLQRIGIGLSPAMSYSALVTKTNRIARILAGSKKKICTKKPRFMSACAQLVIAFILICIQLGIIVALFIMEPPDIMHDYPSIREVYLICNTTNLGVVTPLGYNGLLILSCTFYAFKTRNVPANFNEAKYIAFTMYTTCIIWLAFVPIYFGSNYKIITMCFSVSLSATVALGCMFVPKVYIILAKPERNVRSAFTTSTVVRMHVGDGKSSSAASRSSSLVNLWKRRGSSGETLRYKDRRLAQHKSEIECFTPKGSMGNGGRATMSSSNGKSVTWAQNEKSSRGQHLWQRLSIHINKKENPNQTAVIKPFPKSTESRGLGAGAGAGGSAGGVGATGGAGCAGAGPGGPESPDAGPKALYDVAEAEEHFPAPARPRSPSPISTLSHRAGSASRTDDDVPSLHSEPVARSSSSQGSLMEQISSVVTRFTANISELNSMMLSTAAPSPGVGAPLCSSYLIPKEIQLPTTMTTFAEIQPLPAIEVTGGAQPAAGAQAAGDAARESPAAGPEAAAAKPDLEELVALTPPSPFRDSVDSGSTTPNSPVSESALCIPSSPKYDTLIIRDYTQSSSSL

Row | Compound | Activity [1] [µM] | Activity [2] [µM] | Activity [3] [nM] | Activity [4] [nM] | Activity [5] [µM] | Activity [6] [µM] | Activity [7] [nM] | Activity [8] [µM] | Activity [9] [µM] | Activity [10] [nM] | Activity [11] [µM] | Activity [12] [µM] | Activity [13] [nM] | minimal effective dose (Rattus norvegicus) [mg/kg]
1 | COC[C@@H]1[C@H](C(=O)O)[C@H]1[C@H](N)C(=O)O | > 100 | – | 300 | – | – | – | – | – | – | – | – | – | – | –
2 | N[C@@]1(C(=O)O)CC[C@@H]2[C@H]1[C@@]2(F)C(=O)O | > 100 | – | 16.6 | 89 | > 100 | > 100 | > 100 | – | – | – | – | – | – | –
3 | COC[C@H]1[C@H](C(=O)O)[C@H]1[C@H](N)C(=O)O | – | – | 100 | – | – | – | – | > 100 | – | – | – | – | – | –
4 | N[C@@]1(C(=O)O)CC(=O)[C@@H]2[C@H]1[C@@]2(F)C(=O)O | > 100 | – | – | – | – | – | – | – | – | > 100 | > 100 | > 100 | 2.7 | –
5 | N[C@@H](CCC(=O)O)C(=O)O | 4 | – | – | 9000 | 12 | 5400 | 20000 | – | – | – | – | – | – | –
6 | N[C@@]1(C(=O)O)CC[C@@H](C(=O)O)C1 | 15 | 45 | 12000 | 860000 | 90 | 1000 | 18000 | – | – | – | – | – | – | –

Further lines, with some results ahead:

Row | Activity [1] [µM] | Activity [2] [µM] | Activity [3] [nM] | Activity [4] [nM] | Activity [5] [µM] | Activity [6] [µM] | Activity [7] [nM] | Activity [8] [µM] | Activity [9] [µM] | Compound | Activity [10] [nM] | Activity [11] [µM] | Activity [12] [µM] | Activity [13] [nM] | minimal effective dose (Rattus norvegicus) [mg/kg]
7 | > 100 | 2.8 | 188 | 2000 | – | – | – | – | – | C[C@@H]1[C@H](C(=O)O)[C@H]1[C@H](N)C(=O)O | – | – | – | – | –
8 | > 100 | 2 | 3 | 5 | 21 | > 100 | 400 | – | – | N[C@@]1(C(=O)O)CO[C@H]2[C@H](C(=O)O)[C@H]21 | – | – | – | – | –
9 | 389 | 32 | 300 | 200 | 23 | – | 40000 | – | 40 | N[C@H](C(=O)O)C1[C@@H](C(=O)O)[C@@H]1C(=O)O (stereo not given in full) | – | – | – | – | –
10 | > 100 | 7 | 4 | 8 | > 100 | > 100 | 2000 | – | – | N[C@@]1(C(=O)O)CS[C@H]2[C@H](C(=O)O)[C@H]21 | – | – | – | – | –
11 | > 100 | > 100 | – | – | – | – | – | – | – | N[C@]1(C(=O)O)[C@H]2[C@@H](C[C@@H]1F)[C@@H]2C(=O)O | > 100 | > 100 | > 100 | 45.4 | –
12 | > 100 | 11.5 | 7.9 | 21 | > 100 | > 100 | 3000 | – | – | N[C@@]1(C(=O)O)CC[C@H]2[C@H](C(=O)O)[C@H]21 [EGLUMETAD] | – | – | – | – | 3
13 | > 100 | 1.32 | 8 | 38 | > 100 | > 100 | 1200 | – | – | C[C@H]1[C@H](C(=O)O)[C@H]1[C@H](N)C(=O)O | – | – | – | – | 0.0003
14 | 17 | 0.4 | 300 | 600 | – | 47 | 600 | – | – | N[C@H](C(=O)O)[C@H]1C[C@@H]1C(=O)O | – | – | – | – | –

Source: ChEMBL document CHEMBL1135971, “(2S,1'S,2'S,3'R)-2-(2'-carboxy-3'-methylcyclopropyl) glycine is a potent and selective metabotropic group 2 receptor agonist with anxiolytic properties” (2002)
